Only some compounds are listed: those with a hit (about 1.1% of all), similar ones and a draw of the others.
MT1-MMP act inh: MT1-MMP (human) activation inhibition; P50281; HT1080 RFP-PRO-GFP cells, GFP/RFP ratio fluorescence, overnight; percent of plate control window, DMSO zero; GFP/RFP ratio change, % at 20 µM; 0.061% of 360,000 active; AID 651647;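 active = GFP/RFP ratio change of at least 30% with cell ATP level not reduced by more than half and red fluorescence within 50% of control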
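Test system: HT1080 RFP-PRO-GFP cells; Benchmarks: DMSO and RFP-L50D-GFP cell wells; Timing: cells overnight before dosing, compound overnight, 37 °C, 5% CO2; Compound: one 20 µM compound dose with 1% DMSO; Read-out: GFP/RFP fluorescence ratio.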
DAGLB inhibitor: diacylglycerol lipase beta (human) inhibition; Q8NCG7; 0.059% of 340,000 active; HEK293T DAGLB membrane lysate, EnzChek fluorogenic substrate; AID 504411; inhibition, % at 5.17 µM; in the data active = inhibition above about 34%
Target sequence (Q8NCG7 whole entry, looked up): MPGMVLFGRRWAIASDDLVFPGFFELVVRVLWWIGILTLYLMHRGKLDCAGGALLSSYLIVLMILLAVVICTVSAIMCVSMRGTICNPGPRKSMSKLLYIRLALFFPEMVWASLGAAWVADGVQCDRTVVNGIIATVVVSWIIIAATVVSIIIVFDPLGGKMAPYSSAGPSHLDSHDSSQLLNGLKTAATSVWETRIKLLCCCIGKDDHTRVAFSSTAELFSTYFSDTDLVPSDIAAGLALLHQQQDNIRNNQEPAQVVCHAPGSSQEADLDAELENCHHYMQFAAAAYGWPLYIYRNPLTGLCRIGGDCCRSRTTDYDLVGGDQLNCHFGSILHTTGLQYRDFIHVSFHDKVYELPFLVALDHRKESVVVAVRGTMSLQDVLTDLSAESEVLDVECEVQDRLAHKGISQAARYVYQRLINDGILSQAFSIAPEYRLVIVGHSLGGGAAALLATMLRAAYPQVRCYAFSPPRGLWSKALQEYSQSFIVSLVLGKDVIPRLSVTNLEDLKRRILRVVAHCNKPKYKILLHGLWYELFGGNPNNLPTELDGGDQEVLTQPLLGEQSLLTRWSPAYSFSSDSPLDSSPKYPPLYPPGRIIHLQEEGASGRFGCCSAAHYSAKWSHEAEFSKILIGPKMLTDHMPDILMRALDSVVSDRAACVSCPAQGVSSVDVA
NR2E3 ag-1: agonists of human nuclear receptor NR2E3 | 0.12% of 320,000 active | inhibition of corepressor binding, % at 4.78 µM | GST-NR2E3/biotin-RetCOR TR-FRET, 1536-well | AID 2300;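 active = percent inhibition above the cutoff of mean plus 3 SD of all tested compounds, set per screening campaign, cut at about 20% in these data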
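Material: NR2E3–RetCOR corepressor complex / Incubation: Compound–protein incubation for 5 h at 4 °C / Dosing: compound at 4.8 µM, single dose / Detection: time-resolved FRET / Benchmarks: high control biotin, low control 0.6% DMSO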
Vif imaging: inhibitors of HIV Vif. HEK293T cells, Vif self-association by quenched fluorescence, imaging, 24 h. inhibition, % at 7.49 µM. 0.35% of 340,000 active; in the data active = inhibition above about 50%, passing the limit was not always enough; inconclusive = no clear call, values can overlap the other calls; inactive = below about 31%
NR2E3 ag-2: human photoreceptor-specific nuclear receptor agonism | Q9Y5X4 | CHO-S Gal4-NCOR/VP16-NR2E3 two-hybrid, luciferase | inhibition of corepressor binding, % at 3.98 µM | 0.35% of 360,000 active | AID 602229;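 active = inhibition above the mean of all tested compounds plus 3 SD, cut at about 70% in these data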;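 note: higher means lower luciferase signal from less NR2E3 corepressor binding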
core dimer inh: blocks dimerization of HCV core protein; TR-FRET GST/Flag-core106 dimerization, 1536-well; inhibition, % at 5 µM; 0.33% of 300,000 active;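 active = inhibition above the mean of all tested compounds plus 3 SD, set per screening campaign, cut at about 45% in these data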
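Material: GST/Flag-tagged HCV core106 proteins. Incubation: 4 h, 22.5 °C incubation. Read-out basis: inhibition (%) from 671 over 617 nm ratio. Measured by: TR-FRET, excitation 340 nm, emission 617 and 671 nm.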
NR2E3 ag conf: confirmation of human NR2E3 agonists. shares compounds with NR2E3 ag-2. CHO-S mammalian two-hybrid NR2E3-NCOR, luciferase luminescence. inhibition, % at 3.98 µM. 51% of 2,300 active;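 active = average inhibition above a cutoff equal to the mean inhibition of all tested compounds plus one SD, cut at about 70% in these data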
VP16 counter: reduces GAL4-VP16 reporter signal in NR2E3 counterscreen | shares compounds with NR2E3 ag-2 | CHO-S GAL4-VP16 luciferase reporter, luminescence | inhibition, % at 3.98 µM | 29% of 2,300 active | AID 624379;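 active = mean inhibition above a cutoff equal to the average over all tested compounds plus one standard deviation, cut at about 70% in these data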;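 note: luciferase from a UAS reporter driven by GAL4-VP16 transactivation; higher means less reporter light so more repression of VP16 activity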
Each line names hits and unclear results; the compound was inactive in the other large screens (follow-up assays come after a bar, where shown).

O=C(OC(c1ccccc1)c1nccc2ccccc12)c1cccc([N+](=O)[O-])c1 (stereo unspecified)	none
Cc1ccccc1OCCSCc1nc2ccccc2[nH]1	none
Cc1cnc(NC(=O)Cc2ccc(Br)cc2)s1	none | NR2E3 ag conf 91 | VP16 counter inactive
O=S(=O)(NCc1ccccc1Cl)c1cccs1	none
COc1ccc(Cl)cc1NC(=O)CN(C)C(=O)c1ccc(N2CCCCCC2)c([N+](=O)[O-])c1	none | NR2E3 ag conf inactive | VP16 counter inactive
Cc1cccc(CCNS(=O)(=O)c2ccc3c(c2)NC(=O)C(C)S3)c1 (stereo unspecified)	none | NR2E3 ag conf inactive | VP16 counter inactive
COc1cccc(-n2c(SCC(=O)Nc3cc(C)on3)nc3c([nH]c4ccccc43)c2=O)c1	none
CC(C)C[C@@H](CN1CCC[C@@H]1CN1C(=S)NC[C@@H]1Cc1ccc(O)cc1)N1C[C@H](Cc2ccc(O)cc2)N(CC2CCCCC2)C1=S	none (no result: DAGLB inhibitor, NR2E3 ag-1, core dimer inh) | NR2E3 ag conf inactive | VP16 counter inactive
Cc1cccc(C)c1OCc1cc(C(=O)N2CCC(c3ccncc3)CC2)no1	NR2E3 ag-2 86.5 | NR2E3 ag conf 88.2 | VP16 counter inactive
CCCNC(=O)c1ccc(N2CCC3(CC2)CC(c2cccc(Br)c2)=NO3)c([N+](=O)[O-])c1	none | NR2E3 ag conf 74 | VP16 counter inactive
O=C(Nc1cccc(Cl)c1Cl)C1CCCO1 (stereo unspecified)	none
Cn1c(-c2ccccc2)c(C(=O)CCl)c2ccccc21	none (no result: NR2E3 ag-1, core dimer inh) | NR2E3 ag conf inactive | VP16 counter inactive
Cc1ccc(Nc2nc(N)c([N+](=O)[O-])c(N3CCOCC3)n2)cc1C	none | NR2E3 ag conf inactive | VP16 counter inactive
Cc1cc(C(=O)C(C)OC(=O)c2ccc(NC(=O)CC#N)cc2)c(C)n1-c1ccccc1 (stereo unspecified)	none | NR2E3 ag conf inactive | VP16 counter inactive
COc1cc(CN2C(=O)C(C)ON=C2c2cccs2)cc(OC)c1 (stereo unspecified)	none (no result: DAGLB inhibitor, NR2E3 ag-1, core dimer inh)
O=C(NCc1cccnc1)/C(=C/c1ccc(-c2ccc(Cl)cc2)o1)S(=O)(=O)c1ccccc1	NR2E3 ag-2 89.9 | NR2E3 ag conf inactive | VP16 counter inactive
CCOc1ccccc1N1CCN(C(=O)c2c(-c3c(F)cccc3Cl)noc2C)CC1	none
Cc1ccc(OCc2nc3ccccc3n2C(C(=O)NC(C)(C)C)c2ccncc2)cc1 (stereo unspecified)	none (no result: DAGLB inhibitor, NR2E3 ag-1, Vif imaging, NR2E3 ag-2, core dimer inh)
CCOc1ccc2nc(NC(=O)C3CCN(S(=O)(=O)c4cnc[nH]4)CC3)sc2c1	none
Cn1c(=O)c(C#N)c(-c2ccc(F)cc2)c2cc(C(=O)c3cc(Cl)cc(Cl)c3O)cnc21	NR2E3 ag-2 93.8 | NR2E3 ag conf 100.3 | VP16 counter 94.2
CCOc1ccc2nc(NC(=O)C3CCN(c4cnccn4)CC3)sc2c1	none | NR2E3 ag conf inactive | VP16 counter inactive
Cc1ccc(C(=O)Nc2nc(-c3ccccn3)cs2)s1	none (no result: core dimer inh) | NR2E3 ag conf inactive | VP16 counter inactive
Nc1nc(-c2ccco2)c(-c2ccco2)s1	none
CCC(=O)N1CCc2cc(S(=O)(=O)CCC(=O)N3CCN(c4ccc(Cl)cc4)CC3)ccc21	none | NR2E3 ag conf inactive | VP16 counter inactive
CC(=O)Nc1ccc2c(c1)C(=O)c1ccc(Cl)cc1-2	none (no result: NR2E3 ag-1, core dimer inh)
CCC(C)c1ccc(C(C)NC(=S)NC2CCCCC2)cc1 (stereo unspecified)	NR2E3 ag-2 85 | NR2E3 ag conf inactive | VP16 counter inactive
O=C(c1cc(COc2cccc3cnccc23)on1)N1CCC(c2ccccc2Cl)C1 (stereo unspecified)	NR2E3 ag-2 95.2 | NR2E3 ag conf 78.0 | VP16 counter inactive
COc1cc2c(oc(=O)c3cc(C)cc(OC)c32)c2c(C3OC(C)C(O)C(C)(O)C3O)ccc(O)c12 (stereo unspecified)	none (no result: NR2E3 ag-1, core dimer inh) | NR2E3 ag conf 71 | VP16 counter inactive
COc1cccc2cc(C(=O)N3CC(C)OC(C)C3)c(=O)oc12 (stereo unspecified)	none
CN(C)c1ccc(/C=C/c2ccc3ccccc3[n+]2C)cc1	none | NR2E3 ag conf 87 | VP16 counter inactive
OC[C@H]1O[C@@H](n2cnc3c(Nc4ccccc4)ncnc32)[C@H](O)[C@@H]1O	none
O=S(=O)(Nc1ccc(Cc2ccncc2)cc1)c1ccc(Cl)c(Cl)c1	none
c1ccc2c(c1)CCN(c1ncnc3c1[nH]c1ccccc13)C2	NR2E3 ag-2 89 | NR2E3 ag conf 95 | VP16 counter 88
CCOC(=O)N1CCC(NC(=O)C2CCCN(Cc3nc(-c4cccc(Cl)c4)oc3C)C2)CC1 (stereo unspecified)	NR2E3 ag-2 84 | NR2E3 ag conf 88 | VP16 counter inactive
Cc1nc(SCC(=O)Nc2nc3ccccc3s2)c(C#N)c(C)c1C	NR2E3 ag-2 92.8 | NR2E3 ag conf 84.5 | VP16 counter 81.1
COc1cccc(/C=C2/SC(=S)N(CCCC(=O)Nc3ccc(O)cc3)C2=O)c1	none (no result: Vif imaging) | NR2E3 ag conf inactive | VP16 counter inactive
O=c1cc(C(F)(F)F)[nH]c2ccc(OC(F)(F)F)cc12	NR2E3 ag-2 79 (no result: DAGLB inhibitor) | NR2E3 ag conf 100 | VP16 counter 73
Cc1cccc(N2CCN(C(=O)C3CCC(CNS(=O)(=O)c4cccs4)CC3)CC2)c1C (stereo unspecified)	none | NR2E3 ag conf inactive | VP16 counter inactive
CCOC(=O)N1CCN(C(=O)C[C@@H]2C[C@@]3(C(=O)OC)CC(C)(C)CC=C3N(Cc3cccc4ccccc34)C2=O)CC1	none (no result: DAGLB inhibitor, NR2E3 ag-1, Vif imaging, NR2E3 ag-2, core dimer inh)
NC(=O)CC(NC(=O)Cc1ccc(Cl)cc1)c1ccc(NC2CC3CCC2C3)c([N+](=O)[O-])c1 (stereo unspecified)	NR2E3 ag-2 98 | NR2E3 ag conf inactive | VP16 counter inactive
O=C(CCNC(=O)c1ccc(Br)cc1)NC1CCCc2ccccc21 (stereo unspecified)	none
CCNC(=O)C1CCCN(C(=O)c2ccc(F)c(Cl)c2)CC1 (stereo unspecified)	none (no result: DAGLB inhibitor, NR2E3 ag-1, core dimer inh)
CN1c2ccccc2C(O)=C(C(=S)Nc2ccccc2)S1(=O)=O	none
O=C(C1CCC1)N1CCc2cc(S(=O)(=O)NCCN3CCN(c4ccccc4F)CC3)ccc21	none | NR2E3 ag conf inactive | VP16 counter inactive
CC1Cc2ccccc2N1C(=O)CN1CCC(n2nnc3cc(C(F)(F)F)ccc32)CC1 (stereo unspecified)	none | NR2E3 ag conf inactive | VP16 counter inactive
CC(C)CN(C(=O)COc1ccc([N+](=O)[O-])cc1)c1c(N)n(CC(C)C)c(=O)[nH]c1=O	none (no result: core dimer inh)
O=C(O)c1ccc(S(=O)(=O)/N=C2\C=C(Nc3ccccc3F)C(=O)c3ccccc32)cc1	NR2E3 ag-2 104 | NR2E3 ag conf 100 | VP16 counter inactive
CC1(c2ccc3ccccc3c2)NC(=O)N(CC(=O)N2CCN(Cc3ccc(C#N)cc3)CC2)C1=O (stereo unspecified)	NR2E3 ag-2 105 (no result: MT1-MMP act inh, NR2E3 ag-1, core dimer inh) | NR2E3 ag conf 90 | VP16 counter 80
Cc1nc(NCCc2ccccc2)c2oc3ccccc3c2n1	NR2E3 ag-2 72 | NR2E3 ag conf 91 | VP16 counter 76
Cc1nc2ccccc2c(=O)n1NC(=O)Cc1ccc(Br)cc1	none
COc1cc(C2c3cc4c(cc3CC3COC(=O)N32)OCO4)cc(OC)c1OC (stereo unspecified)	none (no result: NR2E3 ag-1, core dimer inh)
O=C(NCC(c1ccco1)N1CCc2ccccc2C1)c1ccc(Cl)c([N+](=O)[O-])c1 (stereo unspecified)	none
O=C(O)/C=C/c1ccc([N+](=O)[O-])o1	none
CC(=C\c1ccccc1)/C=C1/SC(=O)N(CCCC(=O)Nc2ccc(C(=O)O)cc2)C1=O	NR2E3 ag-2 73 | NR2E3 ag conf inactive | VP16 counter 76

Bioassay records (PubChem)
